# According to ChEMBL document CHEMBL1128432, “Structure-activity relationships for inhibition of type 1 and 2 human 5 alpha-reductase and human adrenal 3 beta-hydroxy-delta 5-steroid dehydrogenase/3-keto-delta 5-steroid isomerase by 6-azaandrost-4-en-3-ones: optimization of the C17 substituent” (J Med Chem, 1995):
# Tests used:
# [1] = Inhibition of recombinant human adrenal 3-beta-hydroxy-delta-5-steroid dehydrogenase
# [2] = molecular target: T1, 3-oxo-5-alpha-steroid 4-dehydrogenase 2 (Homo sapiens, UniProt P31213); assay: Inhibitory activity measured on human steroid 5-alpha-reductase type 2
# T1 sequence (P31213 whole entry): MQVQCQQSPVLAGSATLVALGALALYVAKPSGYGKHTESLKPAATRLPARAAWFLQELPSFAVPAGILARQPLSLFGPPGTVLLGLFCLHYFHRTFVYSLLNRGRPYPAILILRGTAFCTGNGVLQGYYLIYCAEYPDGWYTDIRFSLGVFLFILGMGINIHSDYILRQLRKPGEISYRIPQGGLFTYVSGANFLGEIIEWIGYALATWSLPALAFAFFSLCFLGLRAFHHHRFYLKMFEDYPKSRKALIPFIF
# [3] = molecular target: T2, 3-oxo-5-alpha-steroid 4-dehydrogenase 1 (Homo sapiens, UniProt P18405); assay: Inhibition of recombinant steroid 5-alpha-reductase type I
# T2 sequence (P18405 whole entry): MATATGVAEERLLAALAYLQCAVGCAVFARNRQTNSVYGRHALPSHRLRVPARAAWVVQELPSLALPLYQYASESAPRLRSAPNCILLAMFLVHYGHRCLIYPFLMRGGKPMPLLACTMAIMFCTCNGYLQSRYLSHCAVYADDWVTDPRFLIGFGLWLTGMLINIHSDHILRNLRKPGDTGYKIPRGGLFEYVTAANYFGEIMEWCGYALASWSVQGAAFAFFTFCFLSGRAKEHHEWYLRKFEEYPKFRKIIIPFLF
# [4] = Bioavailability in dog (Beagle) at t1/2 (dose 5 mg/kg i.v.); type: ADME, organism-based, Canis lupus familiaris; details: in vivo, iv
# Procedure, shortened: (§1)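 Male beagles dosed intravenously (5 mg/kg for these lines), 2–5 animals. Blood half-life measured in hours after iv dosing; % bioavailability reported alongside.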
# Rattus norvegicus = assay: % reduction in prostate weight when compared with T-treated controls was measured in castrated rat at 10 mg/kg/day po administration; type: functional, Prostate gland
# Procedure, shortened: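 Castrated male rats, 8 per group, given 10 mg/kg/day orally alongside testosterone. The readout is ventral prostate weight reduction versus testosterone-treated controls, expressed relative to finasteride run as an internal standard in each experiment.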
# [5] = molecular target: T3, 3-oxo-5-alpha-steroid 4-dehydrogenase 2 (Rattus norvegicus, UniProt P31214); assay: Inhibitory activity was measured on rat Steroid 5-alpha-reductase type 2
# T3 sequence (P31214 whole entry): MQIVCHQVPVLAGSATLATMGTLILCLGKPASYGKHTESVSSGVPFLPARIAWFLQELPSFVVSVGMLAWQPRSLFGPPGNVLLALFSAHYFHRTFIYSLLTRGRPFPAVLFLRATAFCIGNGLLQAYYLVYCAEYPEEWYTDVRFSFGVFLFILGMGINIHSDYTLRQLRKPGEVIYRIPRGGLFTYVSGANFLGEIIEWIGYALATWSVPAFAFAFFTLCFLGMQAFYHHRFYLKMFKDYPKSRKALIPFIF
# Procedure, shortened: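 Recombinant rat type 2 5α-reductase, assayed by the same procedure as the human type 2 assay, with changes specific to the rat enzymes.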
# [6] = molecular target: T4, 3-oxo-5-alpha-steroid 4-dehydrogenase 1 (Rattus norvegicus, UniProt P24008); assay: Inhibition of recombinant Steroid 5-alpha-reductase type I was evaluated as binding affinity (in vitro)
# T4 sequence (P24008 whole entry): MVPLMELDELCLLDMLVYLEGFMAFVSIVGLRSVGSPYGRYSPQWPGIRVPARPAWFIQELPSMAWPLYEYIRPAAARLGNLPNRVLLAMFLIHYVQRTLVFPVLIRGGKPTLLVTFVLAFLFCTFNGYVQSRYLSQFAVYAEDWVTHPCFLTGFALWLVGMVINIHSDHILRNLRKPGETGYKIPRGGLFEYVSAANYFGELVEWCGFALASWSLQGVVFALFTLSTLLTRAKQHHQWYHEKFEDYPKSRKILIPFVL
# [7] = Inhibition of […] rat adrenal 3-beta-hydroxy-delta-5-steroid dehydrogenase
# Procedure, shortened: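 Rat adrenal microsomes from homogenization and differential centrifugation. Started with 8 nM [3H]DHEA, stopped at 15 min with ethanol, and androstenedione measured by radio-HPLC. Kiapp from nonlinear regression, converted to Ki with Km 21 nM.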
# [8] = Plasma half life in beagles after iv administration.; details: beagle, dog
# [9] = molecular target: T4, 3-oxo-5-alpha-steroid 4-dehydrogenase 1; assay: (§2) Inhibition of recombinant Steroid 5-alpha-reductase type I was evaluated as binding affinity of the compound
# [10] = Plasma half life in beagles after iv administration of 5 mg/kg.; type: ADME, organism-based, Canis lupus familiaris; parameters: dose 5 mg/kg, route intravenous; details: beagle, dog; procedure, shortened: as §1
# [11] = molecular target: T2, 3-oxo-5-alpha-steroid 4-dehydrogenase 1; assay: as §2
# [12] = 4 mg/kg, in the assay text read “dose 4 mg/kg i.v.” for “dose 5 mg/kg i.v.”
Structure (SMILES),Ki [1] [nM],IC50 [2] [nM],Ki [3] [nM],also measured
CC(C)(C)c1ccc(C2(NC(=O)[C@H]3CCC4C5CNC6=CC(=O)CC[C@]6(C)C5CC[C@@]43C)CCCCCC2)cc1 (some centres not stated),1500,< 0.1,3.6,
CC(C)(C)c1ccc(-c2ccc(C(C)(C)C)c(NC(=O)[C@H]3CCC4C5CNC6=CC(=O)CC[C@]6(C)C5CC[C@@]43C)c2)cc1 (some centres not stated),8900,< 0.1,1.3,
C[C@]12CCC(=O)C=C1NCC1C2CC[C@@]2(C)C1CC[C@@H]2C(=O)Nc1cc(C(F)(F)F)cc(C(F)(F)F)c1 (some centres not stated),58,0.2,26,
CC(C)(C)c1ccc(Br)cc1NC(=O)[C@H]1CCC2C3CNC4=CC(=O)CC[C@]4(C)C3CC[C@@]21C (some centres not stated),820,< 0.1,4.2,
C[C@]12CCC(=O)C=C1NCC1C2CC[C@@]2(C)C1CC[C@@H]2C(=O)NC1(c2ccc(Cl)cc2)CCCC1 (some centres not stated),1600,< 0.1,6.8,bioavailability ([4]; 5 mg/kg): 79%; Reduction in prostate weight (Rattus norvegicus): 130%; Ki [5]: 0.12 nM; Ki [6]: 0.07 nM; Ki [7]: 97 nM; half-life [8]: 12 h
C[C@]12CCC(=O)C=C1NCC1C2CC[C@@]2(C)C1CC[C@@H]2C(=O)Nc1cc(C(F)(F)F)ccc1C(F)(F)F (some centres not stated),300,< 0.1,4,"bioavailability [4, 12]: 100%; Reduction in prostate weight (Rattus norvegicus): 130%; Ki [9]: 0.27 nM; Ki [5]: 1.1 nM; Ki [7]: 50 nM; half-life [8]: 31 h"
C[C@]12CCC(=O)C=C1NCC1C2CC[C@@]2(C)C1CC[C@@H]2C(=O)NC1(c2ccc(Cl)cc2)CCCCC1 (some centres not stated),1800,< 0.1,3.1,
CC(C)(C)c1ccc(C2(NC(=O)[C@H]3CCC4C5CNC6=CC(=O)CC[C@]6(C)C5CC[C@@]43C)CCCCC2)cc1 (some centres not stated),2200,< 0.1,1.5,
CC(C)(C)c1ccc(C(C)(C)C)c(NC(=O)[C@H]2CCC3C4CNC5=CC(=O)CC[C@]5(C)C4CC[C@@]32C)c1 (some centres not stated),500,< 0.1,5,
CC(C)(C)c1ccc(-c2ccc(Cl)cc2)cc1NC(=O)[C@H]1CCC2C3CNC4=CC(=O)CC[C@]4(C)C3CC[C@@]21C (some centres not stated),1200,< 0.1,3.4,
CC(C)(C)c1ccc(C(F)(F)F)cc1NC(=O)[C@H]1CCC2C3CNC4=CC(=O)CC[C@]4(C)C3CC[C@@]21C (some centres not stated),1600,< 0.1,8.8,"bioavailability [4, 12]: 67%; Reduction in prostate weight (Rattus norvegicus): 100%; Ki [9]: 0.1 nM; Ki [5]: 0.17 nM; Ki [7]: 140 nM; half-life [8]: 8.8 h"
C[C@]12CCC(=O)C(Cl)=C1NCC1C2CC[C@@]2(C)C1CC[C@@H]2C(=O)NC1(c2ccc(Cl)cc2)CCCC1 (some centres not stated),490,< 0.1,0.6,half-life [10]: 19 h; bioavailability ([4]; 5 mg/kg): 74%; Reduction of prostate weight (Rattus norvegicus): 49%
C[C@]12C=CC(=O)NC1CCC1C2CC[C@@]2(C)C1CC[C@@H]2C(=O)NC1(c2ccc(Cl)cc2)CCCC1 (some centres not stated),9000,< 0.1,,IC50 [11]: 0.9 nM
C[C@]12CCC(=O)C=C1NCC1C2CC[C@@]2(C)C1CC[C@@H]2C(=O)Nc1ccccc1 (some centres not stated),10,,240,
CC(C)(C)NC(=O)[C@H]1CC[C@H]2[C@@H]3CC=C4C=C(C(=O)O)CC[C@]4(C)[C@H]3CC[C@]12C [EPRISTERIDE],160,,,IC50 [11]: 1600 nM
CC(C)(C)NC(=O)[C@H]1CC[C@H]2[C@@H]3CC[C@H]4NC(=O)C=C[C@]4(C)[C@H]3CC[C@]12C [FINASTERIDE],11000,,,IC50 [5]: 0.28 nM; Ki [6]: 6.8 nM; Ki [7]: 150 nM; half-life [8]: 4.2 h
CC(C)(C)c1ccc(-c2ccc(C(F)(F)F)cc2NC(=O)[C@H]2CCC3C4CNC5=CC(=O)CC[C@]5(C)C4CC[C@@]32C)cc1 (some centres not stated),19,0.5,1100,
CC(C)(C)c1ccccc1NC(=O)[C@H]1CCC2C3CNC4=CC(=O)CC[C@]4(C)C3CC[C@@]21C (some centres not stated),85,0.2,27,
CC(C)(C)c1ccc(Cl)cc1NC(=O)[C@H]1CCC2C3CNC4=CC(=O)CC[C@]4(C)C3CC[C@@]21C (some centres not stated),760,< 0.1,7.5,
CC(C)(C)c1ccc(-c2ccccc2)cc1NC(=O)[C@H]1CCC2C3CNC4=CC(=O)CC[C@]4(C)C3CC[C@@]21C (some centres not stated),830,< 0.1,4.6,
CC1=C2NCC3C(CC[C@@]4(C)C3CC[C@@H]4C(=O)Nc3cc(C(F)(F)F)ccc3C(F)(F)F)[C@@]2(C)CCC1=O (some centres not stated),19,< 0.1,0.2,
CC(C)(C)c1ccc(C2(NC(=O)[C@H]3CCC4C5CNC6=CC(=O)CC[C@]6(C)C5CC[C@@]43C)CCCC2)cc1 (some centres not stated),1500,< 0.1,3,
CC1=C2NCC3C(CC[C@@]4(C)C3CC[C@@H]4C(=O)Nc3cc(C(F)(F)F)ccc3C(C)(C)C)[C@@]2(C)CCC1=O (some centres not stated),200,< 0.1,0.5,
C[C@]12CCC(=O)C=C1NCC1C2CC[C@@]2(C)C1CC[C@@H]2C(=O)NC1(c2ccc(Cl)cc2Cl)CC1 (some centres not stated),130,< 0.1,6.7,
C[C@]12CCC(C(=O)O)=CC1=CCC1C2CC[C@@]2(C)C1CC[C@@H]2C(=O)NC1(c2ccc(Cl)cc2)CCCC1 (some centres not stated),280,< 0.1,,IC50 [11]: 60 nM
C[C@]12CC[C@H]3[C@@H](CNC4=C(Cl)C(=O)CC[C@@]43C)[C@@H]1CC[C@@H]2C(=O)Nc1c(C(F)(F)F)cccc1C(F)(F)F (stereo in doubt; 25),370,,0.6,
CC(C)(C)c1cc(Br)ccc1NC(=O)[C@H]1CCC2C3CNC4=CC(=O)CC[C@]4(C)C3CC[C@@]21C (some centres not stated),390,< 0.1,5.3,
C[C@]12CC[C@H]3[C@@H](CNC4=C(Cl)C(=O)CC[C@@]43C)[C@@H]1CC[C@@H]2C(=O)Nc1cc(C(F)(F)F)ccc1C(F)(F)F (stereo in doubt; 27),160,< 0.1,0.2,
CC(C)(C)c1cc(NC(=O)[C@H]2CCC3C4CNC5=CC(=O)CC[C@]5(C)C4CC[C@@]32C)cc(C(C)(C)C)c1 (some centres not stated),7.8,< 0.1,8,
